Experimental data reported in ChEMBL document CHEMBL3044632, “Synthesis, crystal structure, and biological activity of 4-methyl-1,2,3-thiadiazole-containing 1,2,4-triazolo[3,4-b][1,3,4]thiadiazoles” (J Agric Food Chem, 2010).
≈ marks a conversion by molar mass, not a printed value. Calls of active or inactive are those of the source. No cut-off for these calls is given here.

Tests used:
Nicotiana tabacum [1] = assay: Induction of systemic acquired resistance in Nicotiana tabacum (tobacco) mosaic virus infected Nicotiana tabacum (tobacco) plant at 100 ug/mL at 25 degC for 72 hr; format: functional
Procedure, shortened: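 Tobacco–TMV system used to assess induced resistance. The antiviral inhibition ratio was calculated from the mean number of viral lesions on inoculated leaves, relative to the matching control.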

Tobacco mosaic virus [2] = assay: Antiviral activity against Tobacco mosaic virus (TMV) infected leaves assessed as viral inhibition at 100 ug/mL at 25 degC for 72 hr; format: functional
Procedure, shortened: (§1)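 Systemic acquired resistance induction was assayed in a tobacco–TMV system. The antivirus inhibition ratio was calculated from the average number of viral lesions on inoculated leaves, relative to the corresponding control.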

Tobacco mosaic virus [3] = assay: Antiviral activity against Tobacco mosaic virus (TMV) infected leaves assessed as viral inhibition at 50 ug/mL at 25 degC for 72 hr; format: functional; procedure, shortened: as §1
Tobacco mosaic virus [4] = assay: Antiviral activity against Tobacco mosaic virus (TMV) infected leaves assessed as viral inhibition at 500 ug/mL at 25 degC for 72 hr; format: functional; procedure, shortened: as §1
Nicotiana tabacum [5] = assay: Phytotoxicity against Nicotiana tabacum (tobacco) plant at 50 to 500 ug/mL; format: organism-based; conditions: in vivo
Rhizoctonia solani [6] = assay: Fungicide activity against Rhizoctonia solani assessed as growth inhibition at 24 to 26 degC measured after 2 days; format: functional, organism-based; conditions: 48 h
Thanatephorus cucumeris [7] = assay: Fungicide activity against Thanatephorus cucumeris assessed as growth inhibition at 24 to 26 degC measured after 2 days; format: functional, organism-based; conditions: 48 h
Phytophthora infestans [8] = assay: Fungicide activity against Phytophthora infestans assessed as growth inhibition at 24 to 26 degC measured after 2 days; format: functional, organism-based; conditions: 48 h
Macrophoma = assay: Fungicide activity against Macrophoma kuwatsukai assessed as growth inhibition at 24 to 26 degC measured after 2 days; format: functional, organism-based; conditions: 48 h
[9] = system: Fusarium oxysporum f. sp. cucumerinum; assay: Fungicide activity against Fusarium oxysporum f. cucumerinum assessed as growth inhibition at 24 to 26 degC measured after 2 days; format: functional, organism-based; conditions: 48 h
Alternaria solani [10] = assay: Fungicide activity against Alternaria solani assessed as growth inhibition at 24 to 26 degC measured after 2 days; format: functional, organism-based; conditions: 48 h
Rhizoctonia solani [11] = assay: Fungicide activity against Rhizoctonia solani Kuhn assessed as growth inhibition at 50 ug/mL at 24 to 26 degC measured after 2 days; format: functional; conditions: 48 h, read-out: GI
Puccinia triticina = assay: Fungicide activity against Puccinia triticina assessed as growth inhibition at 50 ug/mL at 24 to 26 degC measured after 2 days; format: functional; conditions: 48 h, read-out: GI
Thanatephorus cucumeris [12] = assay: Fungicide activity against Thanatephorus cucumeris assessed as growth inhibition at 50 ug/mL at 24 to 26 degC measured after 2 days; format: functional; conditions: 48 h, read-out: GI
[13] = system: Botryosphaeria berengeriana; assay: Fungicide activity against Botryosphaeria berengeriana assessed as growth inhibition at 50 ug/mL at 24 to 26 degC measured after 2 days; format: functional; conditions: 48 h, read-out: GI
Phytophthora infestans [14] = assay: Fungicide activity against Phytophthora infestans assessed as growth inhibition at 50 ug/mL at 24 to 26 degC measured after 2 days; format: functional; conditions: 48 h, read-out: GI
Fusarium oxysporum = assay: Fungicide activity against Fusarium oxysporum assessed as growth inhibition at 50 ug/mL at 24 to 26 degC measured after 2 days; format: functional; conditions: 48 h, read-out: GI
Colletotrichum lagenaria = assay: Fungicide activity against Colletotrichum lagenaria assessed as growth inhibition at 50 ug/mL at 24 to 26 degC measured after 2 days; format: functional; conditions: 48 h, read-out: GI
Cercospora beticola = assay: Fungicide activity against Cercospora beticola assessed as growth inhibition at 50 ug/mL at 24 to 26 degC measured after 2 days; format: functional; conditions: 48 h, read-out: GI
Mycosphaerella arachidis = assay: Fungicide activity against Mycosphaerella arachidis assessed as growth inhibition at 50 ug/mL at 24 to 26 degC measured after 2 days; format: functional; conditions: 48 h, read-out: GI
Alternaria solani [15] = assay: Fungicide activity against Alternaria solani assessed as growth inhibition at 50 ug/mL at 24 to 26 degC measured after 2 days; format: functional; conditions: 48 h, read-out: GI

Q: For NC(=O)c1ncn([C@@H]2O[C@H](CO)[C@@H](O)[C@H]2O)n1 [RIBAVIRIN], which Activity (Nicotiana tabacum [1]) is on record?
A: Its Activity is “inactive”.

Q: And the inhibition at 100 µg/mL (Tobacco mosaic virus [2])?
A: The inhibition at 100 µg/mL was 21.6%.

Q: What about the inhibition at 50 µg/mL (Tobacco mosaic virus [3]) of the same molecule?
A: Its inhibition at 50 µg/mL is 16.7%.

Q: And the inhibition at 500 µg/mL (Tobacco mosaic virus [4])?
A: The inhibition at 500 µg/mL was 37.9%.

Q: What does the source list for Cc1nnsc1C1=NNC2SC(C(Cl)(Cl)Cl)=NN12 (configuration not stated)?
A: Activity (Nicotiana tabacum [5]): Toxic; inhibition at 100 µg/mL (Tobacco mosaic virus [2]): 33.3%; inhibition at 500 µg/mL (Tobacco mosaic virus [4]): 27.8%; EC50 (Rhizoctonia solani [6]): 4.1 µg/mL (≈ 11.9 µM); EC50 (Thanatephorus cucumeris [7]): 2.5 µg/mL (≈ 7.27 µM); EC50 (Phytophthora infestans [8]): 12.5 µg/mL (≈ 36.4 µM); EC50 (Macrophoma): 6.4 µg/mL (≈ 18.6 µM); EC50 [9]: 11.2 µg/mL (≈ 32.6 µM); EC50 (Alternaria solani [10]): 14.6 µg/mL (≈ 42.5 µM); inhibition of growth at 50 µg/mL (Rhizoctonia solani [11]): 83.3%; inhibition of growth at 50 µg/mL (Puccinia triticina): 78.9%; inhibition of growth at 50 µg/mL (Thanatephorus cucumeris [12]): 84.8%; inhibition of growth at 50 µg/mL [13]: 83.9%; inhibition of growth at 50 µg/mL (Phytophthora infestans [14]): 70.7%; inhibition of growth at 50 µg/mL (Fusarium oxysporum): 75%; inhibition of growth at 50 µg/mL (Colletotrichum lagenaria): 64.7%; inhibition of growth at 50 µg/mL (Cercospora beticola): 71.4%; inhibition of growth at 50 µg/mL (Mycosphaerella arachidis): 63.6%; inhibition of growth at 50 µg/mL (Alternaria solani [15]): 66.7%

Q: Cc1nnsc1C1=NNC2SC(c3cccc([N+](=O)[O-])c3)=NN12 (configuration not stated) was tested. Which Activity (Nicotiana tabacum [5]) did it give?
A: Its Activity is “Toxic”.

Q: What about the inhibition at 100 µg/mL (Tobacco mosaic virus [2]) of the same molecule?
A: The inhibition at 100 µg/mL was 44.4%.

Q: What about the inhibition at 500 µg/mL (Tobacco mosaic virus [4]) of the same molecule?
A: Its inhibition at 500 µg/mL is 44.4%.

Q: And the inhibition of growth at 50 µg/mL (Rhizoctonia solani [11])?
A: The inhibition of growth at 50 µg/mL was 11.1%.

Q: What about the inhibition of growth at 50 µg/mL (Puccinia triticina) of the same molecule?
A: Its inhibition of growth at 50 µg/mL is 10%.

Q: And the inhibition of growth at 50 µg/mL (Thanatephorus cucumeris [12])?
A: The inhibition of growth at 50 µg/mL was 25%.

Q: And the inhibition of growth at 50 µg/mL [13]?
A: The inhibition of growth at 50 µg/mL was 12.8%.

Q: What about the inhibition of growth at 50 µg/mL (Phytophthora infestans [14]) of the same molecule?
A: The inhibition of growth at 50 µg/mL was 54.8%.

Q: What about the inhibition of growth at 50 µg/mL (Fusarium oxysporum) of the same molecule?
A: The inhibition of growth at 50 µg/mL was 47.2%.

Q: What about the inhibition of growth at 50 µg/mL (Colletotrichum lagenaria) of the same molecule?
A: Its inhibition of growth at 50 µg/mL is 0%.

Q: And the inhibition of growth at 50 µg/mL (Cercospora beticola)?
A: Its inhibition of growth at 50 µg/mL is 0%.

Q: And the inhibition of growth at 50 µg/mL (Mycosphaerella arachidis)?
A: The inhibition of growth at 50 µg/mL was 7.7%.

Q: What about the inhibition of growth at 50 µg/mL (Alternaria solani [15]) of the same molecule?
A: Its inhibition of growth at 50 µg/mL is 9.5%.

Q: Which results are given for Cc1ccc(NC(=O)c2snnc2C)cc1Cl [TIADINIL]?
A: Activity (Nicotiana tabacum [1]): 48.92%; inhibition at 100 µg/mL (Tobacco mosaic virus [2]): 36.6%

Q: Which Activity (Nicotiana tabacum [5]) does the source give for Cc1nnsc1C1=NNC2SC(c3ccc(OC(F)(F)F)cc3)=NN12 (configuration not stated) here?
A: Its Activity is “Toxic”.

Q: And the inhibition at 50 µg/mL (Tobacco mosaic virus [3])?
A: Its inhibition at 50 µg/mL is 10.2%.

Q: And the inhibition of growth at 50 µg/mL (Rhizoctonia solani [11])?
A: The inhibition of growth at 50 µg/mL was 11.1%.

Q: What about the inhibition of growth at 50 µg/mL (Puccinia triticina) of the same molecule?
A: Its inhibition of growth at 50 µg/mL is 70%.

Q: And the inhibition of growth at 50 µg/mL (Thanatephorus cucumeris [12])?
A: Its inhibition of growth at 50 µg/mL is 30.4%.

Q: What about the inhibition of growth at 50 µg/mL [13] of the same molecule?
A: Its inhibition of growth at 50 µg/mL is 17.9%.

Q: What about the inhibition of growth at 50 µg/mL (Phytophthora infestans [14]) of the same molecule?
A: Its inhibition of growth at 50 µg/mL is 4.8%.

Q: What about the inhibition of growth at 50 µg/mL (Fusarium oxysporum) of the same molecule?
A: The inhibition of growth at 50 µg/mL was 44.4%.

Q: What about the inhibition of growth at 50 µg/mL (Colletotrichum lagenaria) of the same molecule?
A: The inhibition of growth at 50 µg/mL was 18.2%.

Q: And the inhibition of growth at 50 µg/mL (Cercospora beticola)?
A: The inhibition of growth at 50 µg/mL was 0%.

Q: And the inhibition of growth at 50 µg/mL (Mycosphaerella arachidis)?
A: The inhibition of growth at 50 µg/mL was 15.4%.

Q: What about the inhibition of growth at 50 µg/mL (Alternaria solani [15]) of the same molecule?
A: Its inhibition of growth at 50 µg/mL is 9.5%.

Q: Cc1nnsc1C1=NNC2SC(c3ccncc3)=NN12 (configuration not stated) was tested. Which Activity (Nicotiana tabacum [5]) did it give?
A: The Activity was “Toxic”.

Q: And the inhibition at 50 µg/mL (Tobacco mosaic virus [3])?
A: Its inhibition at 50 µg/mL is 27%.

Q: And the inhibition of growth at 50 µg/mL (Rhizoctonia solani [11])?
A: Its inhibition of growth at 50 µg/mL is 5.7%.

Q: What about the inhibition of growth at 50 µg/mL (Puccinia triticina) of the same molecule?
A: The inhibition of growth at 50 µg/mL was 10%.

Q: And the inhibition of growth at 50 µg/mL (Thanatephorus cucumeris [12])?
A: Its inhibition of growth at 50 µg/mL is 44.6%.

Q: What about the inhibition of growth at 50 µg/mL [13] of the same molecule?
A: The inhibition of growth at 50 µg/mL was 7.7%.

Q: What about the inhibition of growth at 50 µg/mL (Phytophthora infestans [14]) of the same molecule?
A: Its inhibition of growth at 50 µg/mL is 0%.

Q: What about the inhibition of growth at 50 µg/mL (Fusarium oxysporum) of the same molecule?
A: Its inhibition of growth at 50 µg/mL is 44.4%.

Q: What about the inhibition of growth at 50 µg/mL (Colletotrichum lagenaria) of the same molecule?
A: The inhibition of growth at 50 µg/mL was 27.3%.

Q: And the inhibition of growth at 50 µg/mL (Cercospora beticola)?
A: The inhibition of growth at 50 µg/mL was 0%.

Q: And the inhibition of growth at 50 µg/mL (Mycosphaerella arachidis)?
A: Its inhibition of growth at 50 µg/mL is 23.1%.

Q: And the inhibition of growth at 50 µg/mL (Alternaria solani [15])?
A: The inhibition of growth at 50 µg/mL was 9.5%.
